For 22 compounds, IC50 results are on record in ChEMBL document CHEMBL1287780, “Discovery of 1H-benzo[d][1,2,3]triazol-1-yl 3,4,5-trimethoxybenzoate as a potential antiproliferative agent by inhibiting histone deacetylase” (Bioorg Med Chem, 2010).

The subject of test [1] is NCI-H460. Put plainly: Antiproliferative activity against human H460 cells after 72 hrs by methylene blue staining. The class given is functional, cell-based. Conditions: NCI-H460, 72 h. In short, it runs like this: (§1)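 Log-phase cells kept in RPMI-1640 with 5% fetal bovine serum, seeded at 5000 cells/mL/well, then exposed to a range of drug concentrations for 72 h. Growth read by methylene blue dye assay. IC50, the concentration giving 50% growth inhibition relative to untreated control, derived graphically. Doxorubicin served as positive control.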

Test [2] deals with KB. Briefly: Antiproliferative activity against human KB cells after 72 hrs by methylene blue staining. It counts as functional, cell-based. In short, it runs like this: as §1
Test [3] relates to MKN-45. Briefly: Antiproliferative activity against human MKN45 cells after 72 hrs by methylene blue staining. The class given is functional, cell-based. As to conditions: MKN-45, 72 h. In short, it runs like this: as §1
Test [4] has as its target Histone deacetylase. Put plainly: Inhibition of human HDAC after 30 mins. It counts as protein assay.

Take `O=C(On1nnc2ccccc21)c1ccccc1`: the results for the IC50 in test [1], in test [2] and in test [3] were 195 nM, 104 nM and 97 nM, respectively.
On the same counts, the results for `O=C(On1nnc2ccccc21)c1ccc(O)cc1` are 98 nM, 88 nM and 49 nM.
In the same order, the values of `O=C(On1nnc2ccccc21)c1cc(O)cc(O)c1` are 52 nM, 67 nM and 28 nM.
For the compound `COc1ccc(C(=O)On2nnc3ccccc32)cc1`, the half-inhibitory concentration (IC50) stood at 73100 nM in test [4], 52 nM in test [1], 43 nM in test [2] and 39 nM in test [3].
For `COc1ccc2nnn(OC(=O)c3ccccc3)c2c1`, the results for the 50% inhibitory concentration (IC50) in test [1], in test [2] and in test [3] were 295 nM, 209 nM and 206 nM, respectively.
In the same order, the values of `O=C(c1ccccc1)n1nnc2ccccc21` are 750 nM, 666 nM and 668 nM.
In the same order, the values of `O=C(c1ccc(O)cc1)n1nnc2ccccc21` are 662 nM, 577 nM and 385 nM.
On the same counts, the results for `O=C(c1cc(O)cc(O)c1)n1nnc2ccccc21` are 559 nM, 575 nM and 521 nM.
Take `O=C(c1cc(O)c(O)c(O)c1)n1nnc2ccccc21`: the results for the 50% inhibitory concentration (IC50) in test [1], in test [2] and in test [3] were 332 nM, 392 nM and 334 nM, respectively.
On the same counts, the results for `COc1ccc(C(=O)n2nnc3ccccc32)cc1` are 662 nM, 501 nM and 500 nM.
With `O=C(On1nnc2ccccc21)c1cc(O)c(O)c(O)c1`, the concentration for half-maximal inhibition (IC50) in test [4] is over 100000 nM; in test [1], 41 nM; in test [2] it was 18 nM; in test [3], 17 nM.
For the compound `COc1cc(OC)cc(C(=O)On2nnc3ccccc32)c1`, the half-maximal inhibitory concentration (IC50) was found to be 61100 nM in test [4], 42 nM in test [1], 37 nM in test [2] and 30 nM in test [3].
For the compound `COc1cc(C(=O)On2nnc3ccccc32)cc(OC)c1OC`, the IC50 in test [4] came out at 9400 nM; in test [1], 2.4 nM; in test [2], 1.2 nM; in test [3] it was 1.5 nM.
Turning to `COc1ccc2nnn(OC(=O)c3ccc(O)cc3)c2c1`, the IC50 in test [1] is 216 nM; in test [2], 149 nM; in test [3], 184 nM.
On the same counts, the results for `COc1ccc2nnn(OC(=O)c3cc(O)cc(O)c3)c2c1` are 195 nM, 153 nM and 93 nM.
On the same counts, the results for `COc1ccc2nnn(OC(=O)c3cc(O)c(O)c(O)c3)c2c1` are 117 nM, 81 nM and 36 nM.
On the same counts, the results for `COc1ccc(C(=O)On2nnc3ccc(OC)cc32)cc1` are 95 nM, 97 nM and 93 nM.
Take `COc1cc(OC)cc(C(=O)On2nnc3ccc(OC)cc32)c1`: the IC50 worked out at 87500 nM in test [4], 80 nM in test [1], 35 nM in test [2] and 36 nM in test [3].
As for `COc1ccc2nnn(OC(=O)c3cc(OC)c(OC)c(OC)c3)c2c1`, the IC50 came to 58100 nM in test [4], 23 nM in test [1], 11 nM in test [2] and 8 nM in test [3].
Consider `COc1cc(OC)cc(C(=O)n2nnc3ccccc32)c1`, for which the results for the 50% inhibitory concentration (IC50) in test [1], in test [2] and in test [3] were 491 nM, 434 nM and 419 nM, respectively.
In the same order, the values of `COc1cc(C(=O)n2nnc3ccccc32)cc(OC)c1OC` are 480 nM, 291 nM and 275 nM.
For `COc1cccc2c1C(=O)c1c(O)c3c(c(O)c1C2=O)C[C@@](O)(C(=O)CO)C[C@@H]3O[C@H]1C[C@H](N)[C@H](O)[C@H](C)O1` [DOXORUBICIN], the IC50 in test [1] stood at 0.38 nM; in test [2], 0.23 nM.
